Source: ChEMBL document CHEMBL3392991, “Structure-based design of bacterial nitric oxide synthase inhibitors” (J Med Chem, 2015)
pKi: −log10 of the molar value. Active and inactive are the calls of the source. No cut-off for these calls is given here.

Tests used:
Bacillus subtilis [1] = assay: Displacement of imidazole from Bacillus subtilis NOS
Bacillus subtilis [2] = assay: Displacement of imidazole from Bacillus subtilis NOS in presence of 50 uM H4B
Bacillus subtilis [3] = assay: Inhibition of NADPH-dependent Bacillus subtilis NOS using bBiDomain and Escherichia coli flavodoxin reductase YumC assessed as nitrite level up to 800 uM by Griess reaction
Method in brief: (§1)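 bBiDomain with the flavodoxin reductase YumC, NADPH-driven, 50 μM H4B included. Inhibitor tested over a range of concentrations. Nitrite measured at a single time point.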

Bacillus subtilis [4] = assay: Inhibition of NADPH-dependent Bacillus subtilis NOS using bBiDomain and Escherichia coli flavodoxin reductase YumC assessed as nitrite level at 300 uM by Griess reaction; set-up: Activity: scale not given: the % may be the effect or the level left; method in brief: as §1
Nitric oxide synthase 1 = Nitric oxide synthase 1 (Rattus norvegicus, UniProt P29476); assay: Inhibition of rat nNOS
Chain of Nitric oxide synthase 1 (P29476 whole entry): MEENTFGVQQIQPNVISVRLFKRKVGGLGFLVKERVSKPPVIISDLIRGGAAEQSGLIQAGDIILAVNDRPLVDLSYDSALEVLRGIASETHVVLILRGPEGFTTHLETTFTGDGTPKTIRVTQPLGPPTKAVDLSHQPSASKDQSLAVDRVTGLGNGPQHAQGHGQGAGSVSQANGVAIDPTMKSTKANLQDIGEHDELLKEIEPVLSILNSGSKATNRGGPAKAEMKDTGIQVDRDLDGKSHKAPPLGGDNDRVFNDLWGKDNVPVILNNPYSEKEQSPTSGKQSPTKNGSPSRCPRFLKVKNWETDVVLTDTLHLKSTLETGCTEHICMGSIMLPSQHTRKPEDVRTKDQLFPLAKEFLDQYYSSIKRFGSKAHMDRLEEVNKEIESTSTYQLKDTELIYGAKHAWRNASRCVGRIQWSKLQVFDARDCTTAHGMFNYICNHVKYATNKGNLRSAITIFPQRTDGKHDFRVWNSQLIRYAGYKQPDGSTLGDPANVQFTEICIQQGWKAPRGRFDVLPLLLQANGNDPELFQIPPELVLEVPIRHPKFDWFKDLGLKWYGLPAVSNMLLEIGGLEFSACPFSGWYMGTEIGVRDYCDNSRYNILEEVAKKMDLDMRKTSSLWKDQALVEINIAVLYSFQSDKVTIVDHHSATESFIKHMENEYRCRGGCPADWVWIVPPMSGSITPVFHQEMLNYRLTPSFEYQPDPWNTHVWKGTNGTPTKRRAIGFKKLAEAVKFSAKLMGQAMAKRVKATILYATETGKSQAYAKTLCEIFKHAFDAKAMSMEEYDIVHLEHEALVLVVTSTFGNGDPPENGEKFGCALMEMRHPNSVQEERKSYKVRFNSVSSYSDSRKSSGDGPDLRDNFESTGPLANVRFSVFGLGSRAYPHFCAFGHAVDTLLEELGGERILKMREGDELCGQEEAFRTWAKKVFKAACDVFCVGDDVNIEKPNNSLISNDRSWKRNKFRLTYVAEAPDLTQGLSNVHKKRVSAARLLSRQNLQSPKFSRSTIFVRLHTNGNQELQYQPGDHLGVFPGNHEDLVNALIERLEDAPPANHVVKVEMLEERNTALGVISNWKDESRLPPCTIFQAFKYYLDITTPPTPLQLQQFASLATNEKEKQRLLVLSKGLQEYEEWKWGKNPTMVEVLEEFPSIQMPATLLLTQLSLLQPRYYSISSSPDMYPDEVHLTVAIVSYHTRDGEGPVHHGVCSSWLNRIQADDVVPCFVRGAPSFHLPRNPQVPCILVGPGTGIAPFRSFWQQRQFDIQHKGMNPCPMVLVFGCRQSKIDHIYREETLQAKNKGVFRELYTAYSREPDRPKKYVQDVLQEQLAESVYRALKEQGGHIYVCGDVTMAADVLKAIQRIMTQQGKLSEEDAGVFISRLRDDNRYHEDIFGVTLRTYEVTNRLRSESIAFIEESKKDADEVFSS

[5] = target: T1, Nitric oxide synthase, inducible (Mus musculus, UniProt P29477); assay: Inhibition of mouse iNOS
T1 sequence (P29477 whole entry): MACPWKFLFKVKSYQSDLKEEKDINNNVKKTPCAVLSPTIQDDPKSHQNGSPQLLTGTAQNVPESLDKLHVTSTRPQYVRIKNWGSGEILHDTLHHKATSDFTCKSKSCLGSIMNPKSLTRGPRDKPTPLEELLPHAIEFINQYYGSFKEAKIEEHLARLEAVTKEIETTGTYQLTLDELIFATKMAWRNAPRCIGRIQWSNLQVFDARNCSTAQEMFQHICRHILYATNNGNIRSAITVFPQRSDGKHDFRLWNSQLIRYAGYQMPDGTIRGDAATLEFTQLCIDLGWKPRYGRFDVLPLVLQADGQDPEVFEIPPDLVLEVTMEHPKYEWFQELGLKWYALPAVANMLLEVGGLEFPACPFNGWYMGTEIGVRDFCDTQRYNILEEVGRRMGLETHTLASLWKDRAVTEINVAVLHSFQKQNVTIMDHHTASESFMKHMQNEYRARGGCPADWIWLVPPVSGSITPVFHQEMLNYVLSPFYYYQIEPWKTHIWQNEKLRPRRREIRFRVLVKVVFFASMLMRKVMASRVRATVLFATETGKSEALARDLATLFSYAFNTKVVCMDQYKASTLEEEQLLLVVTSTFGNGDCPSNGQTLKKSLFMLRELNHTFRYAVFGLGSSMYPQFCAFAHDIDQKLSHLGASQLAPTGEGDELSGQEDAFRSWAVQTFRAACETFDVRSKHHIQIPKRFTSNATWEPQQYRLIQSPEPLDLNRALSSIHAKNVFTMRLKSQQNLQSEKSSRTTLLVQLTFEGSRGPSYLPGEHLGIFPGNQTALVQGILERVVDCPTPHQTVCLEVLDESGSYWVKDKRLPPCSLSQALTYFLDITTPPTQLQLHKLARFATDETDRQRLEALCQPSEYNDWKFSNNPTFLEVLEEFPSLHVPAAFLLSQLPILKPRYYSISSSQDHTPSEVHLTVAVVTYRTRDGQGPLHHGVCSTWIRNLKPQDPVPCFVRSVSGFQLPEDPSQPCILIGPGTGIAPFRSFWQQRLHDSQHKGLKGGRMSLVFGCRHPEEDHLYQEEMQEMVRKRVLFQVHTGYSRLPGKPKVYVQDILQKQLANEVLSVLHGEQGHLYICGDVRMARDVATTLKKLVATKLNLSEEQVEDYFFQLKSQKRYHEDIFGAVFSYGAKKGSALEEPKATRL

Nitric oxide synthase 3 = target: T2, Nitric oxide synthase 3 (Bos taurus, UniProt P29473); assay: Inhibition of bovine eNOS
T2 sequence (P29473 whole entry): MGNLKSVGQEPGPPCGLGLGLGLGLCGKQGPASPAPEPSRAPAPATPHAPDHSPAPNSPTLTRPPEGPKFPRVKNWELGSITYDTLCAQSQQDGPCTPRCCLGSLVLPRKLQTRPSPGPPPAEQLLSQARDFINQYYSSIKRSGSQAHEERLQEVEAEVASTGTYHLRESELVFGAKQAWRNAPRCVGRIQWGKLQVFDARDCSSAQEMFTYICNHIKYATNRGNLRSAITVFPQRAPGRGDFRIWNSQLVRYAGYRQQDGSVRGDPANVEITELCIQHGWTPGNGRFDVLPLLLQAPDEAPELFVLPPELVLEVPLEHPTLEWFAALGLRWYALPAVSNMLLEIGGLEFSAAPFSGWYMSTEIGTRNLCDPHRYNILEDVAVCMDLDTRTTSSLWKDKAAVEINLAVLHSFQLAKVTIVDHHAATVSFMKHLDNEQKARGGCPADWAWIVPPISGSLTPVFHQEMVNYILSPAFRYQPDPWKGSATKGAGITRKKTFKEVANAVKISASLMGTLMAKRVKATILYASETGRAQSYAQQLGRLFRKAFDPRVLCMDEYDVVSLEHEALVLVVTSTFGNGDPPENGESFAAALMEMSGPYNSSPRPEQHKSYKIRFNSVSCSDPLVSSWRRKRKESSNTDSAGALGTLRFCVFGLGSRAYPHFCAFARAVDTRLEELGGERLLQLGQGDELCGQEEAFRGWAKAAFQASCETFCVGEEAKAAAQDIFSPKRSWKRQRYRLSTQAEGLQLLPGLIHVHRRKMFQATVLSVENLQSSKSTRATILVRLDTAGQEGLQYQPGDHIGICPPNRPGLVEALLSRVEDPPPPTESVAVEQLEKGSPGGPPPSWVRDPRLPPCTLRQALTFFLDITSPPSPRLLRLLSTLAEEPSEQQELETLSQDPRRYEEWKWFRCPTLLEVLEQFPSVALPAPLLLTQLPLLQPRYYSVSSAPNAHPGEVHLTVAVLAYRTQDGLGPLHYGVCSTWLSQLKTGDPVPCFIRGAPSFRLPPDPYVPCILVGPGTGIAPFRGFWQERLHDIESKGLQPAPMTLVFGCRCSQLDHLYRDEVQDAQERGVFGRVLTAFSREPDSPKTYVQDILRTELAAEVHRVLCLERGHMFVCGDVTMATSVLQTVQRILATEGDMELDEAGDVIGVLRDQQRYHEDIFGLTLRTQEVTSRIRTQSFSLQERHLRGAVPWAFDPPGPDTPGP

Bacillus subtilis [6] = assay: Antibacterial activity against delta nos Bacillus subtilis assessed as bacterial growth up to 800 uM measured after overnight incubation relative to control; assay type: functional; conditions: in the assay text read “at 500 uM” for “up to 800 uM”
Method in brief: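 WT (ATCC 23857) and Δnos strains grown to OD600 ≈ 1.0, diluted to OD600 0.6 in LB, then mixed with M9 minimal media with or without NOS inhibitor (final 500 μM) and/or acriflavine (final 800 μM). 30 min at 30 °C, serially diluted, plated on LB agar + 0.5% glucose, overnight at 37 °C. CFU counted; percent survival relative to untreated cells.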

Ks (Bacillus subtilis [1]) [µM] | Ks (Bacillus subtilis [2]) [µM] | inhibition (Bacillus subtilis [3]) | inhibition (Bacillus subtilis [4]) | pKi (Nitric oxide synthase 1) | pKi [5] | pKi (Nitric oxide synthase 3) | Activity (Bacillus subtilis [4]) [%] | Structure (SMILES) | inhibition (INH) (Bacillus subtilis [6]) [%]
10 | 12 | Active | Active | 6.66 | 5.15 | – | – | Cc1cc(N)nc(CCc2cc(CN)cc(CCc3ccc4cc[nH]c4n3)c2)c1 | –
– | – | Active | Active | 5.90 | 4.89 | 5.81 | – | Cc1cc(N)nc(CCc2cc(C#N)cc(NCCc3ccccn3)c2)c1 | –
12 | 19 | Active | Active | 6.71 | 4.84 | 4.93 | – | CNc1cc(C)cc(CCc2cc(C#N)cc(CCc3cc(C)cc(N)n3)c2)n1 | –
0.91 | 1.9 | Active | – | – | – | – | 49.2 | Cc1cc(N)nc(CCc2cc(N)cc(CCc3cc(C)cc(N)n3)c2)c1 | 36

The remaining lines, values behind:

Structure (SMILES) | Ks (Bacillus subtilis [1]) [µM] | Ks (Bacillus subtilis [2]) [µM] | inhibition (Bacillus subtilis [3]) | inhibition (Bacillus subtilis [4]) | pKi (Nitric oxide synthase 1) | pKi [5] | pKi (Nitric oxide synthase 3) | Activity (Bacillus subtilis [4]) [%] | inhibition (INH) (Bacillus subtilis [6]) [%]
Cc1cc(N)nc(CCc2cc(CCCN)cc(CCc3cc(C)cc(N)n3)c2)c1 | 16 | 19 | Active | Active | – | – | – | – | –
N=C(Nc1cccc(OCC(O)c2cccc(NC(=N)c3cccs3)c2)c1)c1cccs1 (stereo not given) | – | – | Active | Active | – | – | – | – | –
Cc1cc(N)nc(CCc2cc(CN)cc(CCc3cc(C)cc(N)n3)c2)c1 | 15 | 47 | Active | Active | – | – | – | – | –
N=C(NO)NCCC[C@H](N)C(=O)O | 3.2 | 1.9 | – | – | – | – | – | – | –
